From ChEMBL document CHEMBL1131598, “Synthesis and anticonvulsant activity of a new class of 2-[(arylalky)amino]alkanamide derivatives” (J Med Chem, 1998)

Experiments:
[1] = test system: Mus musculus; experiment: Anticonvulsant potency using the intravenous-BIC (bicuculline) test in mice; type: functional
Method in brief: (§1)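 Male Crl:CD-1(ICR)BR mice (22-24 g) were dosed orally at 5 mL/kg 60 min before bicuculline 0.6 mg/kg, a dose giving tonic extensor convulsions in at least 97% of vehicle-treated mice. Protection from tonic extension was scored for each mouse. ED50 (95% confidence interval) was obtained by probit analysis, with 10-20 animals per dose.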

[2] = species: Mus musculus; experiment: Anticonvulsant potency using the maximal electroshock test in mice; type: functional
Method in brief: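 Male mice received intra-aural shocks through clip electrodes (0.7 s, 28 mA, 80 Hz pulse train, 0.4 ms pulses), a stimulus giving hindlimb tonic extension in at least 97% of controls. Compound was given orally 60 min or ip 30 min beforehand, at 5 mL/kg. Protection meant complete suppression of the hindlimb tonic extensor component. ED50 (95% confidence interval) was obtained by probit analysis, with 10-20 animals per dose.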

[3] = test system: Mus musculus; experiment: Compound was tested for anticonvulsant potency using the intravenous-BIC (bicuculline) test in mice; compound at 200 mg/kg induced impaired gait, loss of the righting reflex, and impaired breathing; type: functional; method in brief: as §1
[4] = test system: Mus musculus; experiment: Compound was tested for anticonvulsant potency using the intravenous-BIC (bicuculline) test in mice; 5 out of 20 mice exhibited anticonvulsant activity; type: functional
[5] = Toxicity using neurological impairment measured by rotarod test in mice; settings: mouse, in vivo
Method in brief: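 Trained male Crl:CD-1(ICR)BR mice (22-24 g) were dosed orally at 5 mL/kg 60 min before testing on a 3-cm rod rotating at 10 rpm. Falls during a 2-min period were counted. TD50, the dose making 50% of animals fall, was calculated by probit analysis, with 10-20 animals per dose.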

[6] = test system: Mus musculus; experiment: Compound was tested for anticonvulsant potency using the intravenous-BIC (bicuculline) test in mice; 8 out of 20 mice exhibited anticonvulsant activity; type: functional
[7] = test system: Mus musculus; experiment: Compound was tested for anticonvulsant potency using the intravenous-BIC (bicuculline) test in mice; 0 out of 20 mice exhibited anticonvulsant activity; type: functional
[8] = test system: Mus musculus; experiment: Compound was tested for anticonvulsant potency using the 3-MPA (3-mercaptopropionic acid) test in mice upon peroral administration; type: functional; settings: po
Method in brief: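 Male Crl:CD-1(ICR)BR mice (22-24 g) were dosed orally at 5 mL/kg 60 min before 3-mercaptopropionic acid 60 mg/kg sc, a dose convulsing at least 97% of vehicle-treated mice. The end point was hindlimb tonic extension. ED50 (95% confidence interval) was obtained by probit analysis, with 10-20 animals per dose.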

[9] = test system: Mus musculus; experiment: Compound was tested for anticonvulsant potency using the STRY (strychnine) test in mice upon peroral administration; type: functional; settings: po
[10] = test system: Mus musculus; experiment: Anticonvulsant potency using the PTX (picrotoxin) test in mice by peroral administration; type: functional; settings: po
[11] = test system: Mus musculus; experiment: Compound was tested for anticonvulsant potency using the intravenous-BIC (bicuculline) test in mice; 2 out of 10 mice exhibited anticonvulsant activity; type: functional
[12] = test system: Mus musculus; experiment: Compound was tested for anticonvulsant potency using the intravenous-BIC (bicuculline) test in mice; 6 out of 20 mice exhibited anticonvulsant activity; type: functional
[13] = test system: Mus musculus; experiment: Compound was tested for anticonvulsant potency using the intravenous-BIC (bicuculline) test in mice; 1 out of 10 mice exhibited anticonvulsant activity; type: functional
[14] = test system: Mus musculus; experiment: Compound was tested for anticonvulsant potency using the intravenous-BIC (bicuculline) test in mice; 3 out of 20 mice exhibited anticonvulsant activity; type: functional

| SMILES | ED50 [1] | ED50 [2] | further results |
| --- | --- | --- | --- |
| C[C@H](Nc1cccc(OCc2ccccc2)c1)C(N)=O | 79.7 mg/kg | – | – |
| C[C@@H](NCc1ccc(OCC2CC2)cc1)C(N)=O | 124 mg/kg | – | – |
| CN(CC(N)=O)Cc1ccc(OCc2cccc(Cl)c2)cc1 | 114 mg/kg | 70 mg/kg | – |
| CNC(=O)[C@@H](CO)NCc1ccc(OCc2ccccc2)cc1 | – | 22.8 mg/kg | ED50 [3]: 16.3 mg/kg |
| C[C@@H](NCc1ccc(/C=C/c2ccccc2)cc1)C(N)=O | – | – | ED50 [4]: 400 mg/kg |
| CNC(=O)[C@@H](CO)NCc1ccc(OCc2cccc(C(F)(F)F)c2)cc1 | 19.5 mg/kg | 13.1 mg/kg | TD50 [5]: 750 mg/kg |
| C[C@@H](NCc1ccc(OCC2CCCCC2)cc1)C(N)=O | 131 mg/kg | – | – |
| CNC(=O)[C@@H](NCc1ccc(OCc2ccccc2)cc1)C(C)C | 55.4 mg/kg | – | – |
| CC[C@H](NCc1ccc(OCc2ccccc2)cc1)C(N)=O | 119 mg/kg | – | – |
| CNC(=O)[C@H](CC(C)C)NCc1ccc(OCc2ccccc2)cc1 | – | – | ED50 [4]: > 100 mg/kg |
| CCCCC(C)NCC(N)=O (centres undefined) | 640 mg/kg | – | – |
| C[C@@H](NCc1ccc(-c2ccccc2)cc1)C(N)=O | 231 mg/kg | – | – |
| C[C@@H](NCc1ccc(Oc2ccccc2)cc1)C(N)=O | 64 mg/kg | 41.5 mg/kg | – |
| C[C@H](NCc1ccc(OCc2ccccc2Cl)cc1)C(N)=O | – | – | ED50 [3]: 18.4 mg/kg |
| CNC(=O)[C@@H](CO)NCc1ccc(OCc2ccc(Cl)cc2)cc1 | 216 mg/kg | – | – |
| CNC(=O)[C@H](C)NCc1ccc(OCc2ccccc2)cc1 | 8.4 mg/kg | 7 mg/kg | TD50 [5]: 224 mg/kg |
| NC(=O)CNCc1ccccc1 | 490 mg/kg | – | – |
| NC(=O)CCNCCc1ccc(OCc2cccc(Cl)c2)cc1 | – | – | ED50 [6]: > 400 mg/kg |

| SMILES | ED50 [1] | ED50 [2] | further results |
| --- | --- | --- | --- |
| C[C@H](Nc1ccccc1OCc1ccccc1)C(N)=O | 210 mg/kg | – | – |
| CNC(=O)[C@@H](CCSC)NCc1ccc(OCc2ccccc2)cc1 | – | – | ED50 [7]: > 400 mg/kg |
| C[C@@H](NCc1ccc(OCc2ccsc2)cc1)C(N)=O | 114 mg/kg | – | – |
| CCCC(CCC)C(=O)O [VALPROIC ACID] | 414 mg/kg | – | ED50 [8]: 167 mg/kg; ED50 [9]: 538 mg/kg; TD50 [5]: 1180 mg/kg; ED50 [10]: 350 mg/kg |
| NC(=O)N1c2ccccc2C=Cc2ccccc21 [CARBAMAZEPINE] | 6.7 mg/kg | 9.8 mg/kg | ED50 [8]: 20.1 mg/kg; ED50 [9]: 43.8 mg/kg; TD50 [5]: 106 mg/kg; ED50 [10]: 40.6 mg/kg |
| CNC(=O)[C@@H](CO)NCc1ccc(OCc2ccccc2F)cc1 | 12.4 mg/kg | 19.8 mg/kg | TD50 [5]: 371 mg/kg |
| C[C@@H](NCc1ccc(OCc2ccncc2)cc1)C(N)=O | – | – | ED50 [11]: > 400 mg/kg |
| CNC(=O)[C@H](NCc1ccc(OCc2ccccc2)cc1)C(C)C | 112 mg/kg | – | – |
| O=C(CNCc1ccc(OCc2cccc(Cl)c2)cc1)OCc1ccccc1 | – | – | ED50 [12]: > 400 mg/kg |
| C[C@@H](NCc1ccc(OCc2ccco2)cc1)C(N)=O | 116 mg/kg | – | – |
| C[C@@H](NCc1ccc(Cc2ccccc2)cc1)C(N)=O | 15.7 mg/kg | 22.5 mg/kg | TD50 [5]: 752 mg/kg |
| NC(=O)CNCc1ccc(OCc2cccc(Cl)c2)cc1 | 107 mg/kg | 28.5 mg/kg | – |
| C[C@@H](NCc1ccc(NC(=O)c2ccccc2)cc1)C(N)=O | – | – | ED50 [13]: > 400 mg/kg |
| NC(=O)CNCCc1ccc(OCc2cccc(Cl)c2)cc1 | 192 mg/kg | – | – |
| CCOC(=O)CNCc1ccc(OCc2cccc(Cl)c2)cc1 | – | – | ED50 [14]: > 400 mg/kg |
| CNC(=O)[C@@H](CO)NCc1ccc(OCc2cccc(OC)c2)cc1 | 109 mg/kg | – | – |
| C[C@@H](NCc1ccc(OCc2ccccc2Cl)cc1)C(N)=O | 17.4 mg/kg | 50.8 mg/kg | TD50 [5]: 525 mg/kg |
| C[C@@H](NCc1ccc(OCCCc2ccccc2)cc1)C(N)=O | 19 mg/kg | 6.7 mg/kg | ED50 [8]: 16.2 mg/kg; ED50 [9]: 75.4 mg/kg; TD50 [5]: 584 mg/kg; ED50 [10]: 35.4 mg/kg |
